Only some compounds are listed: those with a hit (about 1.9% of all), similar ones and a draw of the others.
PP1 counter = PP1-alpha phosphatase inhibitors, primary screen, counter-screen for PP5 inhibitor project, biochemical, fluorescence, OMFP substrate, single point. Serine/threonine-protein phosphatase PP1-alpha catalytic subunit (Homo sapiens), P62136. purified PP1alpha. inhibition, % at 6.7 µM. hit rate 0.9% among 320,000. AID 2235, 2010;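 active = inhibition above the mean inhibition of all tested compounds plus 3 SD, computed separately for each screening campaign, cut at about 15% in these data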
HIF act = HIF pathway transcriptional activators, primary screen, cell-based, U2OS HRE-luciferase, luminescence | U2OS HRE-luciferase reporter; normalized: DMSO 0%, desferrioxamine 100% | activation, % at 7.5 µM (by protocol) | hit rate 0.32% among 300,000 | AID 1910, 2009;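 active = mean activation of at least 10% of the iron chelator positive control signal, with at least half of replicates also reaching 10%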
FID counter = compounds displacing fluorescent DNA intercalator, primary screen, artefact control for HCV NS3 helicase inhibitor project, biochemical, FID fluorescence | DNA fluorescent intercalator displacement | inhibition, % at 7.9 µM | hit rate 0.17% among 290,000 | AID 1845, 2009; in the data active = inhibition above about 37%;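 also: 0% = vehicle and 100% = reference compound; higher means more ethidium bromide displaced from hairpin DNA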
PP5 primary = PP5 phosphatase inhibitors, primary screen, biochemical, fluorescence. purified PP5c, OMFP substrate fluorescence. inhibition, % at 6.7 µM. hit rate 0.18% among 320,000. AID 1987, 2009;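 active = inhibition above the campaign's mean inhibition across all tested compounds plus 3 SD, cut at about 9.5% in these data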;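 also: 0% = DMSO only and 100% = 100 µM cantharidin control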
Target sequence (P53041 whole entry, looked up): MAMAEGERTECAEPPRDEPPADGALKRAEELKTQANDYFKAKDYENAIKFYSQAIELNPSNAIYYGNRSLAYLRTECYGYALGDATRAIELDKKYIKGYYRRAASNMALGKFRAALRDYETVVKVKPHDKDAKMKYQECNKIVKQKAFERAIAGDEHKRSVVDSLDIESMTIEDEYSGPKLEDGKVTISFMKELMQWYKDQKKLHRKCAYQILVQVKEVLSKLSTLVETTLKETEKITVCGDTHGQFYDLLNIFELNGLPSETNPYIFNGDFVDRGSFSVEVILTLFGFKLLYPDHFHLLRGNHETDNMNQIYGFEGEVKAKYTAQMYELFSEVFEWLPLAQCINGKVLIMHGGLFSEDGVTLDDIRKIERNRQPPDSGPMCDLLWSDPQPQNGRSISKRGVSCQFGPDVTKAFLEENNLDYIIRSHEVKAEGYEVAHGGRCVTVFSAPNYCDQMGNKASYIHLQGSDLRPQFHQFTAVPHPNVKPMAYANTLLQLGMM
NS3 helicase inh = inhibitors of HCV NS3 helicase, primary screen, biochemical, Cy5 molecular beacon fluorescence; NS3 helicase DNA unwinding; AID 1800, 2009; inhibition, % at 10.9 µM; Hepatitis C virus NS3 helicase; hit rate 0.56% among 290,000;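 active = inhibition above the mean of all tested compounds plus 3 SD, set per campaign, cut at about 35% in these data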;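 also: 0% = DMSO wells and 100% = thioflavine S control wells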
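System: HCV NS3 helicase fragment; control set: DMSO and thioflavine S; technique: Cy5 fluorescence at 0 and 60 min, beacon hairpin quenching; reagent: beacon DNA duplex substrate plus ATP; replicates: singlicate; schedule: 1 h reaction at 25 °C, ATP-initiated; medium: MOPS buffer pH 6.5 with MgCl2, DTT, Tween20, BSA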
* marks the source's active call; other numbers are inactive results; · = not tested or not shown.

SMILES	PP1 counter	HIF act	FID counter	PP5 primary	NS3 helicase inh
OC(COc1ccc(CNCCc2ccc(C(F)(F)F)cc2)cc1)CN1CCCCC1 (stereo not given)	-14.0	-0.7	41.8*	0.1	-64.5
Cc1nn(-c2ccccn2)c2c1C(c1c(F)cccc1Cl)C1=C(N2)c2ccccc2C1=O (stereo not given)	16.6*	0.1	-11.7	2.8	-7.5
O=C(N/N=C/c1c(O)ccc2ccccc12)c1[nH]ncc1Br	0.9	115.4*	-5.0	5.4	7.3
CC(=O)c1cccc(NC(=O)CN(C)S(=O)(=O)c2cccc3nsnc23)c1	-5.4	13.8*	-2.0	-0.3	14.0
COc1ccc(CN2CCNC(=O)C2CC(=O)NC2CCCC2)c(OC)c1 (stereo not given)	-1.1	54.6*	-13.9	0.8	-13.0
CCCCn1c(-c2cccc3ccccc23)nc2cc3[nH]c(=O)c(C(C)C)nc3cc21	16.0*	0.1	-30.0	3.7	1.6
CN=c1scc(-c2ccccc2F)n1/N=C/c1ccc(O)c(O)c1O	·	-2.2	-17.7	·	23.1
CN1CCN(C2Cc3ccc(F)cc3Sc3cc(F)c(Cl)cc32)CC1 (stereo not given)	9.0	39.3*	·	4.5	·
O=C(CSc1ccccn1)Nc1ccc2c(c1)C(=O)c1ccccc1C2=O	4.2	3.1	7.6	1.8	12.8
COc1cccc(C(=O)NNC(=O)C(=O)Nc2ccc(C)c(Cl)c2)c1	15.5*	-0.4	-9.9	2.0	3.9
CCN(CC)c1ccc(/C=N/NC(=O)c2ccoc2C)c(O)c1	2.9	64.4*	-10.1	2.7	-1.7
O=C(O)CNC(=O)c1ccc(NC(=O)/C(=C/c2cccc([N+](=O)[O-])c2)NC(=O)c2ccco2)cc1	-1.8	-0.5	-22.3	-0.9	2.3
Cc1ccc(OCC(=O)N/N=C/c2ccc([N+](=O)[O-])o2)cc1	-1.7	-0.4	-0.5	-0.7	13.0
Cc1ccc(-c2ccc(/C=C3\C(=O)ON=C3c3ccccc3)o2)c([N+](=O)[O-])c1	17.0*	1.8	-0.1	3.5	13.8
O=C(NCc1cccs1)c1nc2c(nnn2Cc2ccccc2Cl)c(=O)[nH]1	21.2*	-1.3	-38.3	1.6	19.6
CCc1ccc(NC(=O)CSc2ccc(-c3ccccn3)nn2)cc1	3.8	12.6*	-11.5	3.8	-67.8
Cc1cc(Cl)n2c(nc3cc(F)c(F)cc32)c1C#N	·	9.5*	-3.5	·	5.8
COc1ccccc1CNC(=O)CCNS(=O)(=O)c1ccc2c(c1)CC(C)N2C(C)=O (stereo not given)	-4.2	-0.1	-26.8	0.5	-0.6
O=C(CCc1nnc2ccc(N3CCC4(CC3)OCCO4)nn12)NCc1ccccc1Cl	-3.5	0.1	-38.5	4.2	-12.1
N#Cc1c(N)sc(=S)c2c1CCN(Cc1ccccc1)C2	19.8*	·	·	2.4	·
CC1C(=O)C(C)(C)C(=O)OC1c1ccc([N+](=O)[O-])cc1 (stereo not given)	-2.0	-0.5	-3.5	0.2	5.7
COc1ccc(CNC(=O)COC(=O)c2ccccn2)cc1	-2.7	-0.3	1.9	-0.3	4.0
CN(C)[C@@H]1C(=O)C(C(=O)NCN2CCCC2)=C(O)[C@@]2(O)C(=O)C3=C(O)c4c(O)cccc4[C@@](C)(O)C3CC12 (stereo not given in full)	·	·	-15.5	·	47.4*
COC(=O)c1ccc(Cn2nc([N+](=O)[O-])c(Br)c2C)cc1	-3.3	-0.3	1.8	1.7	-7.1
CC(=O)Nc1ccc2nc(-c3ccncc3)[nH]c2c1	-1.9	0.5	-0.1	-0.2	4.3
SMILES	PP1 counter	HIF act	FID counter	PP5 primary	NS3 helicase inh
COc1ccc(-c2nc(C#N)c(N3CCN(C(=O)c4ccco4)CC3)o2)cc1OC	-1.4	11.1*	-17.7	-1.2	-17.6
Nc1ccc2nc(-c3ccc(-c4nc5ccc(N)cc5[nH]4)cc3)[nH]c2c1	7.2	-0.7	51.6*	2.2	-48.2
O=C(NN1C(=O)/C(=C\c2ccc(O)c([N+](=O)[O-])c2)SC1=S)c1ccccc1Cl	15.7*	0.3	0.4	0.6	0.1
CSCC[C@H](NC(=O)[C@H](Cc1ccccc1)n1c(=O)[nH]c2ccccc2c1=O)C(=O)N[C@@H](Cc1ccccc1)C(=O)O	-0.5	-0.3	-20.5	-1.3	-2.0
COc1ccccc1OCC(=O)Nc1nnc(-c2ccco2)s1	·	0.3	-20.1	·	4.6
CC1CCCC(NC(=O)COC(=O)CN2C(=O)C3CCCCC3C2=O)C1C (stereo not given)	-3.4	-0.2	-24.1	-0.1	2.4
COC(=O)c1cc(C(=O)OCC(=O)NCc2cccs2)cc([N+](=O)[O-])c1	-0.2	·	·	-1.4	·
COC(=O)CCC(=O)OC1(C)C(=O)C2=CN(CC3CC3)C(c3ccc(OC)cc3)=CC2=C(Br)C1=O (stereo not given)	17.2*	-0.5	·	7.1	·
CC(C)NC(=O)Cn1c(SCC(=O)N2CCCc3ccccc32)nc2ccccc21	-1.0	-0.5	-3.4	0.0	-5.1
Cc1cc(=O)oc2cc(OCC(=O)NCc3ccco3)ccc12	1.3	-0.7	94.5*	1.1	0.1
C#CCOCCOCCOCCNc1nc(N2CCN(C(=O)[C@H](Cc3cc4ccccc4[nH]3)n3cc([C@@H](N)C(C)CC)nn3)CC2)nc(N2CCN(C(=O)[C@H](CCCCN)n3cc([C@@H](N)CO)nn3)CC2)n1 (stereo not given in full)	7.9	0.4	55.1*	2.0	-66.7
COc1ccc(C(C[N+](=O)[O-])c2c(-c3ccccc3)cc3ccccn23)c(OC)c1 (stereo not given)	16.8*	1.2	-13.1	-2.5	-1.2
CC(=O)c1ccc(N2CCN(CN3C(=O)CC4(CCCC4)C3=O)CC2)c(F)c1	-0.3	-0.9	-0.1	-1.3	-14.8
O=C(CSc1nccc2ccccc12)N1CCN(c2ccccn2)CC1	-0.1	0.1	-20.1	-0.4	5.1
Nc1ccc(C(=O)Nc2ccc3nc(-c4ccncc4)[nH]c3c2)cc1	1.6	256.1*	-6.0	1.5	-3.2
Cc1ccccc1OCC(=O)NNC(=S)NC(=O)c1ccco1	16.8*	0.0	2.8	0.1	7.8
CCCCCCC1CCC(c2nc(-c3ccncc3)no2)CC1 (stereo not given)	-1.2	34.8*	-1.5	-0.3	7.4
O=C(c1ccc(-c2nnc(-c3ccccc3)o2)cc1)N1CCCCCC1	-8.6	40.4*	-14.5	1.9	3.0
COc1ccc(/C=C/C(=O)NC(=S)NNC(=O)c2cccs2)cc1	16.5*	0.8	-9.0	-1.9	7.2
N=c1c2c(-c3ccccc3)c(-c3ccccc3)n(Cc3ccco3)c2ncn1Cc1ccco1	16.4*	0.9	11.5	2.5	-69.8
CC1(C)Cc2c(C#N)c(N3CCN(C(=O)c4ccccc4)CC3)nc(-c3ccco3)c2CS1	15.5*	·	-25.5	1.4	22.8
COc1ccc(/C=N/NC(=O)c2ccoc2C)cc1OC	-3.4	3.2	-9.6	0.7	-3.2
O=C(COC(=O)CC1CCCC1)Nc1ccc(Cl)cn1	-3.1	·	·	1.2	·

Source: PubChem (several laboratories)
